# Fewer inactive variants are shown than the library holds.
# B1: tRNA (parent)
# chain: GUUCCGUUGGCGUAAUGGUAACGCGUCUCCCUCCUAAGGAGAAGACUGCGGGUUCGAGUCCCGUACGGAACG
# Variants of: B1
# Test: yeast fitness relative to wild type (ratio to wild type); higher = fitter; tRNA-Arg(CCU), competitive growth, 37 C, YPD
# How it was run: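 Variants of the tRNA-Arg(CCU) gene were chemically synthesised with a 3% per-site mutation rate across 69 sites and placed at the native genomic locus in Saccharomyces cerevisiae. Six parallel replicates of the pooled strains were competed in YPD at 37°C for 24 hours, and gene amplicons from the start and end populations were read by 100-nucleotide paired-end sequencing. Darwinian fitness relative to wild type was derived from changes in genotype frequencies. Genotypes required ≥ 100 starting reads, and estimates < 0.5 were set to 0.5.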
row,Variant,yeast fitness
1,GUUCCGUUGGUGUAAUGGUAACGGGUCUCCCUACUAAGGCGAAGACUGCCGGUUCGAGUCCCGUACGGAACG [C11U C24G C33A A40C G50C],≤ 0.5
2,GUUCCGUUGGUGUAAUGGUAACGGGUCUCCCUCCUAAGGAGAAGCCUGCGGGUUCGAGUACCGUACGUAACG [C11U C24G A45C C60A G68U],≤ 0.5
3,GUUCCGUUGGUGUAAUGGUAACGGGUCUCCCUACUAAGGCGAAGACUGCGGGUUCGAGUCCCGUUCGGAACG [C11U C24G C33A A40C A65U],0.641
4,GUUCCGUUGGUGUAAUGGUAACGGGUCUCCCUCCUAAGGAGAAGACUGCGGGUUCGAGUCCGGUACGGAACG [C11U C24G C62G],≤ 0.5
5,GUUCCGUUGGUGUAAUGGUAACGCGUAUCCCUCCUAAGGAGAAGAAUGCGGGUUCGAGUCCCGUACGGAUCG [C11U C27A C46A A70U],≤ 0.5
6,GUUCCGUUGGUGUAAUGGUAACGGGUCUCCCUCCUAAGGAGAAGACUGCUGGUUCGAGUCCCCUACAGAACG [C11U C24G G50U G63C G67A],≤ 0.5
7,GUUCCGUUGGUGUAAUGGUAACGUGUCUCCCUCCUAAGGAGAACACUGAGGGUUCGAGUCCCGUACGGAACG [C11U C24U G44C C49A],≤ 0.5
8,GUUCCGUUGGUGUAAUGGUAACGCGUGUCCCUCCUAAGGAGAAGACUGCGGGUUCGAGUCCCGUACGGAACG [C11U C27G],0.703
9,GUUCCGUUGGUGUAAUGGUAACGCGUUUCCCUCCUAAGGAGAAGACUGCGGGUUCGAGUCCCGUACGGAACG [C11U C27U],0.906
10,GUUCCGUUGGUGUAAUGGUAACGUGUCUCCCUCCUAAGGAGAAGACUGCGGGAUCGAGUCCCGUAUGGAACG [C11U C24U U53A C66U],≤ 0.5
11,GUUCCGUUGGUGUAAUGGUAAGGCGUCUCCCUCCUAAGGAGAAGACUGCGGCUUCUAGUCCCGUACGGAACG [C11U C22G G52C G56U],≤ 0.5
12,GUUCCGUUGGUGUAAUGGUAAUGCGUCUCCCUCCUAAGGAGAAGACUGCGGGUUCGUGUCCCGUACGGACCG [C11U C22U A57U A70C],≤ 0.5
13,GUUCCGUUGGUGUAAUGGUAACGCGUAUCCCUCCUAAGGAGAAGACUGCGCGUUCCAGUCCCGUACGGAACG [C11U C27A G51C G56C],≤ 0.5
14,GUUCCGUUGGUGUAAUGGUAAGGCGUCUCCCUCCUAAGGAGAAGACUGCGGGUUCGAAUCUCGUACGGAACG [C11U C22G G58A C61U],0.608
15,GUUCCGUUGGUGUAAUGGUAACGGGUCUCCCUCCUAAGGAGGAGACUGCGGGUUCGAGUCCCGUACGGAACG [C11U C24G A42G],≤ 0.5
16,GUUCCGUUGGUGUAAUGGUAACGUGUCUCCCUCGUAAGGAGAAGACUGCGGGUUCGAGUCCCGAACGGAACG [C11U C24U C34G U64A],≤ 0.5
17,GUUCCGUUGGUGUAAUGGUAACGUGUCUCCCUCCUAAGGAGAAGGGUGCGGGUUGGAGUCCCGUACGGAACG [C11U C24U A45G C46G C55G],≤ 0.5
18,GUUCCGUUGGUGUAAUGGUAACGUGUCUCCCUCCUAAGGAGAACACUGAGGGUUCGAGUCCCGUACGGCACG [C11U C24U G44C C49A A69C],≤ 0.5
19,GUUCCGUUGGUGUAAUGGUAACGAGUCUCCCUCUUAUGCUGAAGACUGCGGAUUGGAGUCCCGUACGGAACG [C11U C24A C34U A37U G39C A40U G52A C55G],≤ 0.5

row,Variant,yeast fitness
1,GUUCCGUUGGUGUAAUGGUAAGGCGUCUGCCUCCUAAGGAAAAGACUGCGGGUACGAGUCCCGGACGGAACG [C11U C22G C29G G41A U54A U64G],≤ 0.5
2,GUUCCGUUGGUGUAAUGGUAACGGGUCUCCCUCCUAAGGAGAAGACAGCGGGUUCGAGUCCCGUACGGAACG [C11U C24G U47A],0.565
3,GUUCCGUUGGUGUAAUGGUAAUGCGUCUCCCUCCUAAGGAGAAGACUGCGGGUUCGAGUCCCGUACAGAACG [C11U C22U G67A],0.586
4,GUUCCGUUGGUGUAAUGGUAAGGCGUCUCCCUUCUAAGGAGAAGACUGCGGGUUCGAGUCCCGUACGGAACG [C11U C22G C33U],≤ 0.5
5,GUUCCGUUGGUGUAAUGGUAAUGCGUCUCCCUCCUAAGGAGAAGACUGCGGGUUCGUGUCCCGUACGGAACG [C11U C22U A57U],0.512
6,GUUCCGUUGGUGUAAUGGUAACGCGUAUCCCUCCUAAGGAGAAGACUGCAGGUUCGAGUCCCGUACGGUACG [C11U C27A G50A A69U],≤ 0.5
7,GUUCCGUUGGUGUAAUGGUAACGGGUCUCCCUCCUAAGGAGAAGACUGCGGGUUCGAGUCCCGUACGGAUCG [C11U C24G A70U],0.557
8,GUUCCGUUGGUGUAAUGGUAAUGUGUCUCCCUCCUAAGGAGAAGACUGCGGGUUCGAGUCCCGUACGGAACG [C11U C22U C24U],0.56
9,GUUCCGUUGGUGUAAUGGUAACGUGUCUCUCUCCUAAGGAGAAGACUGCGGGUUCGCGUCCCCUACGGAACG [C11U C24U C30U A57C G63C],≤ 0.5
10,GUUCCGUUGGUGUAAUGGUAACGUGUCUCCCUCCUAAGGAGAAGACUGAGGGUUCGAGUCCAGUACGGAACG [C11U C24U C49A C62A],≤ 0.5
11,GUUCCGUUGGUGUAAUGGUAAUGCGUCUGCCUCUUAAGGAGAAGACUCCGGGUUCGGGUCCCGUACGGAACG [C11U C22U C29G C34U G48C A57G],≤ 0.5
12,GUUCCGUUGGUGUAAUGGUAAGGCGUCUGCCUCCUAAGGAAAAGACUGCGGGUACGAGUCCCGUACGGAACG [C11U C22G C29G G41A U54A],≤ 0.5
13,GUUCCGUUGGUGUAAUGGUAACGAGUCUCCUUUCUAUGGAGAAGACUACGGGUUCGAGUCCCGUACAGAACG [C11U C24A C31U C33U A37U G48A G67A],≤ 0.5
14,GUUCCGUUGGUGUAAUGGUAACGCGUUUCCCUCCCAAGGAGAAGACUGCGGGUUCGAGUCCCGUACGGAACG [C11U C27U U35C],0.635
15,GUUCCGUUGGUGUAAUGGUAAUGCGUCUCCCUCCUAAGGAGAAGACUCCGGGUGUGAGUCCCGUACGGAACG [C11U C22U G48C U54G C55U],≤ 0.5
16,GUUCCGUUGGUGUAAUGGUAACGCGUUUCCUUCCUCAGGAGAACGCUGCGGGUUCCAGUCCCGUACGGAUCG [C11U C27U C31U A36C G44C A45G G56C A70U],≤ 0.5
17,GUUCCGUUGGUGUAAUGGUAAGGCGUCUCCCUCCUAAGGAGAAGACUGCGGGUUCGAGUCCUGUACGGACCG [C11U C22G C62U A70C],≤ 0.5
18,GUUCCGUUGGUGUAAUGGUAACGCGUAUACCUCCUAUGGAGAAGUCUGCGGGUUCGAGUCCCGUACGGAACG [C11U C27A C29A A37U A45U],0.54
